This is an account of results in ChEMBL document CHEMBL3769340, “Drug design, synthesis, in vitro and in silico evaluation of selective monoaminoxidase B inhibitors based on 3-acetyl-2-dichlorophenyl-5-aryl-2,3-dihydro-1,3,4-oxadiazole chemical scaffold” (Eur J Med Chem, 2016).

For series [1], the target named is T1, Amine oxidase [flavin-containing] B (Homo sapiens, UniProt P27338).
T1 sequence (P27338 whole entry): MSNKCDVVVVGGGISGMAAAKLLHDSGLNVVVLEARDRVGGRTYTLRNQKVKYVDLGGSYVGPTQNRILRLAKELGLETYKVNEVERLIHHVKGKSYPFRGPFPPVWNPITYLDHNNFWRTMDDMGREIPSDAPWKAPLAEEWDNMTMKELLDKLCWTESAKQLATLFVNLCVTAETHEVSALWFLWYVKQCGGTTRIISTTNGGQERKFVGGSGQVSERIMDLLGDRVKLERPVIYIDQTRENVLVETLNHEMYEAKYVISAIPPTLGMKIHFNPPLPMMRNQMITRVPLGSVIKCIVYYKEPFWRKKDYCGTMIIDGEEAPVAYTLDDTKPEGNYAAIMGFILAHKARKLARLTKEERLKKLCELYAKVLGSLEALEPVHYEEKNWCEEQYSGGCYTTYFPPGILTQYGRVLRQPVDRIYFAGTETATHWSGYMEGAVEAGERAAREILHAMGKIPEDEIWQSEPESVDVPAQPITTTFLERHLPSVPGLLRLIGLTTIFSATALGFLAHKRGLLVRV
The series is described as follows: Inhibition of human recombinant MAO-B expressed in baculovirus infected BTI cells using p-tyramine as substrate after 15 mins by Amplex Red-based fluorescence assay. It counts as cell-based.

Series [2] has as its target T1, Amine oxidase [flavin-containing] B. The series is described as follows: Inhibition of human recombinant MAO-B expressed in baculovirus infected BTI cells using p-tyramine as substrate at 100000 nM after 15 mins by Amplex Red-based fluorescence assay. The settings on record: 0.25 h; for inhibition (INH): bti, 100 µM. A digest of the protocol:
(§1)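 Recombinant hMAO-A or hMAO-B, set to oxidize 165 pmol p-tyramine/min in controls, preincubated with compound for 15 min at 37 °C in the dark. Reaction started with Amplex Red, horseradish peroxidase (1 U/mL) and p-tyramine. Resorufin fluorescence read at 37 °C (ex 545, em 590 nm), with an enzyme-free buffer blank subtracted. Single highest concentration tested: 100000 nM, or 1×10⁶ nM.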

Series [3] deals with T2, Amine oxidase [flavin-containing] A (Homo sapiens, UniProt P21397).
T2 sequence (P21397 whole entry): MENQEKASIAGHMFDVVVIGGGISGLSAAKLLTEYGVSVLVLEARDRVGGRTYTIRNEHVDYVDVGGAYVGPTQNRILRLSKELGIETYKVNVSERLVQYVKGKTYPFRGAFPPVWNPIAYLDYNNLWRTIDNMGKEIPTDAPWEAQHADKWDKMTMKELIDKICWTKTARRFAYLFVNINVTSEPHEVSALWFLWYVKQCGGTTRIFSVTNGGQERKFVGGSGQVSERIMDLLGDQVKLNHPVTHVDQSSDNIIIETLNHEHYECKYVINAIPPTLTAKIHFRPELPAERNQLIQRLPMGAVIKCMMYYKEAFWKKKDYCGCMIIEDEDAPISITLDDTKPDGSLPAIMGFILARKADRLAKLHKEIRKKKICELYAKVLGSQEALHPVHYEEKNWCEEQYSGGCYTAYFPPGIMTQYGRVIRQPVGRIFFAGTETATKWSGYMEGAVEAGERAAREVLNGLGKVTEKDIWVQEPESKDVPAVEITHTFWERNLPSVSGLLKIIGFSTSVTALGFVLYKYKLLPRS
Nature of the series: Inhibition of human recombinant MAO-A expressed in baculovirus infected BTI cells using p-tyramine as substrate at 100000 nM after 15 mins by Amplex Red-based fluorescence assay. The settings on record: 0.25 h, 100 µM. Put shortly: as §1

The target in series [4] is T1, Amine oxidase [flavin-containing] B. The series is described as follows: Inhibition of human recombinant MAO-B expressed in baculovirus infected BTI cells using p-tyramine as substrate at 1x10'6 nM after 15 mins by Amplex Red-based fluorescence assay. The settings on record: 0.25 h. A digest of the protocol: as §1

Usually IC50 stands for the concentration at which inhibition is half-maximal. For `CC(=O)N1N=C(c2ccc([N+](=O)[O-])cc2)O[C@@H]1c1ccc(Cl)c(Cl)c1`, in series [1], the IC50 is 7.61 nM.

In the case of `CC(=O)N1N=C(c2ccc([N+](=O)[O-])cc2)O[C@H]1c1ccc(Cl)c(Cl)c1`, the IC50 in series [1] was 523 nM.

For orientation: inhibition means the relative decrease from the control value, in per cent. Take `CC(=O)N1N=C(c2ccccc2)OC1c1ccc(Cl)c(Cl)c1` (stereo not given): the inhibition at 100 µM in series [2] (BTI) was found to be 40%. The “inhibition (INH)” value in series [3] is on record as “Not Active”.

For the compound `O=C(NCCN1CCOCC1)c1ccc(Cl)cc1` [MOCLOBEMIDE], in series [4], the “inhibition (INH)” value is listed as “Not Active”.

Consider `COc1ccc(C2=NN(C(C)=O)C(c3ccc(Cl)c(Cl)c3)O2)cc1` (stereo not given), for which the half-maximal inhibitory concentration (IC50) in series [1] amounted to 218 nM. Further, the “inhibition (INH)” value in series [3] is reported as “Not Active”.

On to `CC(=O)N1N=C(c2ccccc2C)OC1c1ccc(Cl)c(Cl)c1` (stereo not given), for which the 50% inhibitory concentration (IC50) in series [1] was 2460 nM. Also, the “inhibition (INH)” value in series [3] is reported as “Not Active”.

In the case of `CC(=O)N1N=C(c2ccc(Cl)cc2)OC1c1ccc(Cl)c(Cl)c1` (racemic), in series [1], the IC50 came to 627 nM. For the same compound, the “inhibition (INH)” value in series [3] was “Not Active”.

On to `CC(=O)N1N=C(c2ccc(C)cc2)OC1c1ccc(Cl)c(Cl)c1` (stereo not given), for which the IC50 in series [1] amounted to 19.3 nM. Also, the “inhibition (INH)” value in series [3] was “Not Active”.

With `CC(=O)N1N=C(c2ccc(Cl)cc2)O[C@H]1c1ccc(Cl)c(Cl)c1`, the “inhibition (INH)” value in series [2] is “Not Active”.

`CC(=O)N1N=C(c2ccncc2)OC1c1ccc(Cl)c(Cl)c1` (stereo not given): the concentration for half-maximal inhibition (IC50) in series [1] turned out to be 69400 nM. Moreover, the “inhibition (INH)” value in series [3] is “Not Active”.

On to `CC(=O)N1N=C(c2ccc(C#N)cc2)OC1c1ccc(Cl)c(Cl)c1` (stereo not given), for which the “inhibition (INH)” value in series [2] and in series [3] was “Not Active” throughout.

Consider `CC(=O)N1N=C(c2ccc(Cl)cc2)O[C@@H]1c1ccc(Cl)c(Cl)c1`, for which the half-inhibitory concentration (IC50) in series [1] is 204 nM.

Turning to `CC(=O)N1N=C(c2ccc([N+](=O)[O-])cc2)OC1c1ccc(Cl)c(Cl)c1` (racemic), in series [1], the half-inhibitory concentration (IC50) was determined as 9.46 nM. For the same compound, the “inhibition (INH)” value in series [3] was “Not Active”.

On to `CC(=O)N1N=C(c2ccc(N(C)C)cc2)OC1c1ccc(Cl)c(Cl)c1` (stereo not given), for which the “inhibition (INH)” value in series [2] and in series [3] was “Not Active” throughout.

Regarding `CC(=O)N1N=C(c2ccc(Br)cc2)OC1c1ccc(Cl)c(Cl)c1` (stereo not given), the half-maximal inhibitory concentration (IC50) in series [1] came to 67.7 nM. Further, the “inhibition (INH)” value in series [3] is “Not Active”.
